In ChEMBL document CHEMBL3085745, “Plakinamine M, a steroidal alkaloid from the marine sponge Corticium sp” (2013):
≈ marks a conversion by molar mass, not a printed value. Calls of active or inactive are those of the source. The rule behind the calls is not given here.

Columns and labels:
Bacillus subtilis = assay: Antibacterial activity against Bacillus subtilis at 50 ug/mL; assay type: functional, organism-based
Candida albicans = assay: Antifungal activity against Candida albicans at 50 ug/mL; assay type: functional, organism-based
[1] = test system: Mycobacterium tuberculosis; assay: Antimycobacterial activity against Mycobacterium tuberculosis H37Ra ATCC 25177 after 4 days by MTT assay; assay type: functional; conditions: H37Ra ATCC 25177, 96 h
Outline: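 Inoculum from a frozen bacterial pellet diluted into fresh medium to a final 5×10⁵ CFU/mL, dispensed onto compound in quadruplicate wells. DMSO-only wells served as negative control and rifampicin at 250 ng/mL as positive control. Incubated 4 days at 37 °C, then MTT added for a further 12 h. After subtracting media-only blanks, % inhibition = (1 − Σtest/Σcontrol)×100.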

Escherichia coli = assay: Antibacterial activity against Escherichia coli at 50 ug/mL; assay type: functional, organism-based
Staphylococcus aureus = assay: Antibacterial activity against Staphylococcus aureus at 50 ug/mL; assay type: functional, organism-based

| Structure (SMILES) | Activity (Bacillus subtilis) | Activity (Candida albicans) | MIC [1] [µg/mL] | Activity (Escherichia coli) | Activity (Staphylococcus aureus) |
| --- | --- | --- | --- | --- | --- |
| CC(C)/C(=C\C[C@@H](C)[C@H]1CC[C@H]2C3=CC[C@H]4C[C@H](N(C)C)CC[C@]4(C)[C@H]3CC[C@]12C)CCN(C)C | inactive | Active | 3.6 (≈ 7.46 µM) | inactive | inactive |
| CC(C)/C(=C\C[C@@H](C)[C@H]1CC[C@H]2C3=CC[C@H]4C[C@H](N(C)C)[C@@H](O)C[C@]4(C)[C@H]3CC[C@]12C)CCN(C)C | inactive | Active | 15.8 (≈ 31.7 µM) | inactive | inactive |
